# pEC50, pIC50: −log10 of the molar value. Activity calls are given as the source filed them. The calls are words filed in the database; no cut-off is given here.
# Legend:
# [1] = system: Salmonella typhimurium; test: Mutagenic activity in Salmonella Typhimurium TA97a by Ames test in absence of S9 fraction; type: toxicity, organism-based; conditions: salmonella enterica subsp. enterica serovar typhimurium
# [2] = Cmax in Sprague-Dawley rat at 1 mg/kg, iv and 1.5 mg/kg, po; type: ADME, organism-based; conditions: in vivo
# [3] = target: T1, Sphingosine 1-phosphate receptor 4 (Homo sapiens, UniProt O95977); test: Agonist activity at recombinant human S1P4 receptor expressed in HEK293 cells after 2 hrs by beta-arrestin assay; type: functional, cell-based
# T1 sequence (O95977 whole entry): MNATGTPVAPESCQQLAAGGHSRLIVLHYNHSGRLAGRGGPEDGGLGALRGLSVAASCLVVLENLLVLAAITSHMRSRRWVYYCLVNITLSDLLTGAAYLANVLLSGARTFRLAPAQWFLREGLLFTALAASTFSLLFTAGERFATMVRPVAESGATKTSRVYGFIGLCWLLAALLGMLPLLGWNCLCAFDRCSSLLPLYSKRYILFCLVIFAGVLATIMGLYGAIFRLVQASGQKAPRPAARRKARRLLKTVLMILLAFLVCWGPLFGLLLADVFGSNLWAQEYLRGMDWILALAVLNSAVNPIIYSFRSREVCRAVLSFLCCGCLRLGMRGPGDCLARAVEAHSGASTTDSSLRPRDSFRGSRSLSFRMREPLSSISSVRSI
# [4] = system: Salmonella typhimurium; test: Mutagenic activity in Salmonella Typhimurium TA98 by Ames test in presence of S9 fraction; type: toxicity, organism-based; conditions: salmonella enterica subsp. enterica serovar typhimurium
# [5] = system: Salmonella typhimurium; test: Mutagenic activity in Salmonella Typhimurium TA1535 by Ames test in presence of S9 fraction; type: toxicity, organism-based; conditions: salmonella enterica subsp. enterica serovar typhimurium
# [6] = target: Cytochrome P450 2C19 (Homo sapiens, UniProt P33261); test: Inhibition of CYP2C19; type: ADME
# [7] = target: T2, Sphingosine 1-phosphate receptor 1 (Homo sapiens, UniProt P21453); test: Agonist activity at recombinant human S1P1 receptor expressed in HEK293 cells after 2 hrs by beta-arrestin assay; type: functional, cell-based
# [8] = Half life in Sprague-Dawley rat at 1 mg/kg, iv and 1.5 mg/kg, po; type: ADME, organism-based; conditions: in vivo
# [9] = AUC (0 to last) in Sprague-Dawley rat at 1 mg/kg, iv and 1.5 mg/kg, po; type: ADME, organism-based; conditions: plasma
# [10] = Agonist activity at monkey S1P1 receptor expressed in HEK293 cells assessed as inhibition of forskolin-stimulated cAMP production after 1 hr by HTRF assay; type: functional, cell-based; conditions: Macaca mulatta, HEK293, 1 h
# [11] = target: Cytochrome P450 2D6 (Homo sapiens, UniProt P10635); test: Inhibition of CYP2D6; type: ADME
# [12] = system: Salmonella typhimurium; test: Mutagenic activity in Salmonella Typhimurium TA100 by Ames test in absence of S9 fraction; type: toxicity, organism-based; conditions: salmonella enterica subsp. enterica serovar typhimurium
# [13] = system: Salmonella typhimurium; test: Mutagenic activity in Salmonella Typhimurium TA97a by Ames test in presence of S9 fraction; type: toxicity, organism-based; conditions: salmonella enterica subsp. enterica serovar typhimurium
# [14] = system: Mus musculus; test: Immunomodulatory activity BALB/C mouse assessed as induction of lymphopenia at 1 mg/kg, po after 5 hrs; type: functional, organism-based; design: dose 1 mg/kg
# How it was run: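 Male BALB/c mice were given a single oral dose of 1.0 mg/kg or vehicle (0.5% methylcellulose). Blood lymphocytes were counted at one time point, 5 h post-dose, with n = 6 per dose group (mean ± SD). Lowering was judged relative to the vehicle group.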
# [15] = target: Cytochrome P450 3A4 (Homo sapiens, UniProt P08684); test: Inhibition of CYP3A4; type: ADME
# [16] = Agonist activity at dog S1P1 receptor expressed in HEK293 cells assessed as inhibition of forskolin-stimulated cAMP production after 1 hr by HTRF assay; type: functional, cell-based; conditions: HEK293, 1 h
# [17] = Volume of distribution at steady state in Sprague-Dawley rat at 1 mg/kg, iv and 1.5 mg/kg, po; type: ADME, organism-based; conditions: in vivo, read-out: Vdss
# [18] = Metabolic stability in human liver microsomes assessed as half life; type: ADME, Microsome
# [19] = Protein binding in human; type: ADME, organism-based; conditions: in vivo, read-out: PB (converted)
# [20] = target: Sphingosine 1-phosphate receptor 3 (Homo sapiens, UniProt Q99500); test: Agonist activity at recombinant human S1P3 receptor expressed in HEK293 cells after 2 hrs by beta-arrestin assay; type: functional, cell-based
# [21] = target: Cytochrome P450 2C9 (Homo sapiens, UniProt P11712); test: Inhibition of CYP2C9; type: ADME
# [22] = target: Sphingosine 1-phosphate receptor 1 (Rattus norvegicus, UniProt P48303); test: Agonist activity at rat S1P1 receptor expressed in HEK293 cells assessed as inhibition of forskolin-stimulated cAMP production after 1 hr by HTRF assay; type: functional, cell-based
# [23] = system: Salmonella typhimurium; test: Mutagenic activity in Salmonella Typhimurium TA98 by Ames test in absence of S9 fraction; type: toxicity, organism-based; conditions: salmonella enterica subsp. enterica serovar typhimurium
# [24] = target: hERG (KCNH2) (Homo sapiens, UniProt Q12809); test: Inhibition of human ERG at 3 uM by patch clamp assay
# [25] = system: Salmonella typhimurium; test: Mutagenic activity in Salmonella Typhimurium TA100 by Ames test in presence of S9 fraction; type: toxicity, organism-based; conditions: salmonella enterica subsp. enterica serovar typhimurium
# [26] = system: Salmonella typhimurium; test: Mutagenic activity in Salmonella Typhimurium TA1535 by Ames test in absence of S9 fraction; type: toxicity, organism-based; conditions: salmonella enterica subsp. enterica serovar typhimurium
# [27] = Tmax in Sprague-Dawley rat at 1 mg/kg, iv and 1.5 mg/kg, po; type: ADME, organism-based; conditions: in vivo
# [28] = target: Sphingosine 1-phosphate receptor 2 (Homo sapiens, UniProt O95136); test: Agonist activity at recombinant human S1P2 receptor expressed in HEK293 cells after 2 hrs by beta-arrestin assay; type: functional, cell-based
# [29] = Metabolic stability in rat liver microsomes assessed as half life; type: ADME, Microsome
# [30] = target: T2, Sphingosine 1-phosphate receptor 1; test: Agonist activity at human S1P1 receptor expressed in HEK293 cells assessed as inhibition of forskolin-stimulated cAMP production after 1 hr by HTRF assay; type: functional, cell-based
# How it was run: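 Human S1P₁ cAMP HTRF read-out; each EC₅₀ is the mean of three or more replicates.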
# [31] = target: Voltage-gated inwardly rectifying potassium channel KCNH2 (Homo sapiens, UniProt Q12809); test: Displacement of [3H]astemizole from human ERG
# [32] = target: T3, Cytochrome P450 1A2 (Homo sapiens, UniProt P05177); test: Inhibition of CYP1A2; type: ADME
# T3 sequence (P05177 whole entry): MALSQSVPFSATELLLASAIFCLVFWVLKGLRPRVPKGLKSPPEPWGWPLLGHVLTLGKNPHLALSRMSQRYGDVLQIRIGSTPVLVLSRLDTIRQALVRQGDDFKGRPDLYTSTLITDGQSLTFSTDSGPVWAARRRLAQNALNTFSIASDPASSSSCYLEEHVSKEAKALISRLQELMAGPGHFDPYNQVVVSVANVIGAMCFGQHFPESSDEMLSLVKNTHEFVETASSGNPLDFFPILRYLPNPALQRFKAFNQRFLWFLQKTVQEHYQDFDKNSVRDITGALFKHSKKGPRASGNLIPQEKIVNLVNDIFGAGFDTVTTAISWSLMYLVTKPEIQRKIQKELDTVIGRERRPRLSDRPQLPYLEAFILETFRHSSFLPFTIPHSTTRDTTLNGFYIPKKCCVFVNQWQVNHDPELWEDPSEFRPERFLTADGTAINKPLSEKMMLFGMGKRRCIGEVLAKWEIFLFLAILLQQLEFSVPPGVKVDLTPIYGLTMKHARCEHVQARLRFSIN
# [33] = target: Sphingosine 1-phosphate receptor 5 (Homo sapiens, UniProt Q9H228); test: Agonist activity at recombinant human S1P5 receptor expressed in HEK293 cells after 2 hrs by beta-arrestin assay; type: functional, cell-based
# [34] = Clearance in Sprague-Dawley rat at 1 mg/kg, iv and 1.5 mg/kg, po; type: ADME, organism-based; conditions: in vivo
# [35] = target: Sphingosine 1-phosphate receptor 1 (Mus musculus, UniProt O08530); test: Agonist activity at mouse S1P1 receptor expressed in HEK293 cells assessed as inhibition of forskolin-stimulated cAMP production after 1 hr by HTRF assay; type: functional, cell-based
# [36] = Oral bioavailability in Sprague-Dawley rat at 1.5 mg/kg; type: ADME, organism-based; conditions: in vivo
# [37] = Half life in Sprague-Dawley rat at 2 mg/kg, iv and 3 mg/kg, po; type: ADME, organism-based; conditions: in vivo
# [38] = Volume of distribution at steady state in Sprague-Dawley rat at 2 mg/kg, iv and 3 mg/kg, po; type: ADME, organism-based; conditions: in vivo, read-out: Vdss
# [39] = system: Mus musculus; test: Immunomodulatory activity in po dosed BALB/C mouse assessed as induction of lymphopenia after 16 hrs; type: functional, organism-based
# How it was run: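 Male BALB/c mice were dosed orally at 1, 3 or 10 mg/kg, or with vehicle (0.5% methylcellulose in water). Blood was sampled up to 24 h post-dose for lymphocyte counts and plasma drug levels (mean ± SD). An indirect PK/PD model was fitted to give the blood concentration suppressing lymphocytes by 50%.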
# [40] = Protein binding in rat; type: ADME, organism-based; conditions: in vivo, read-out: PB (converted)
# [41] = Cmax in Sprague-Dawley rat at 2 mg/kg, iv and 3 mg/kg, po; type: ADME, organism-based; conditions: in vivo
# [42] = Terminal half life in mouse; type: ADME, organism-based; conditions: in vivo, read-out: beta t1/2 (converted)
# [43] = Clearance in Sprague-Dawley rat at 2 mg/kg, iv and 3 mg/kg, po; type: ADME, organism-based; conditions: in vivo
# [44] = AUC (0 to last) in Sprague-Dawley rat at 2 mg/kg, iv and 3 mg/kg, po; type: ADME, organism-based; conditions: plasma
# [45] = Tmax in Sprague-Dawley rat at 2 mg/kg, iv and 3 mg/kg, po; type: ADME, organism-based; conditions: in vivo
# [46] = system: Mus musculus; test: Immunomodulatory activity BALB/C mouse assessed as induction of lymphopenia at 0.3 to 3 mg/kg, po after 24 hrs; type: functional, organism-based; conditions: 1 to 10 mg/kg, in the assay text read “1 to 10 mg/kg” for “0.3 to 3 mg/kg”
# [47] = Oral bioavailability in Sprague-Dawley rat at 3 mg/kg; type: ADME, organism-based; conditions: in vivo
# T2 sequence (P21453 whole entry): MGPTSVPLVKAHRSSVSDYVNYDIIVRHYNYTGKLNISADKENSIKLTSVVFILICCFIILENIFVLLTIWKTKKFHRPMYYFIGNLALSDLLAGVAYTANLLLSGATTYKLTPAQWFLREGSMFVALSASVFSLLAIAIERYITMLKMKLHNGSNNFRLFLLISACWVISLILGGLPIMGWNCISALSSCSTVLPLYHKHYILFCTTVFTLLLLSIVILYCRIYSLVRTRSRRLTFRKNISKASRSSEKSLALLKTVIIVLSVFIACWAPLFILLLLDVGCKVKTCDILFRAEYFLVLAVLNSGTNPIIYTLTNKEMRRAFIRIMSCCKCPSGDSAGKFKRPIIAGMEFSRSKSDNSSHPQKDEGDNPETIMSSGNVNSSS
# Chain of Sphingosine 1-phosphate receptor 1 (Mus musculus, UniProt O08530) (O08530 whole entry): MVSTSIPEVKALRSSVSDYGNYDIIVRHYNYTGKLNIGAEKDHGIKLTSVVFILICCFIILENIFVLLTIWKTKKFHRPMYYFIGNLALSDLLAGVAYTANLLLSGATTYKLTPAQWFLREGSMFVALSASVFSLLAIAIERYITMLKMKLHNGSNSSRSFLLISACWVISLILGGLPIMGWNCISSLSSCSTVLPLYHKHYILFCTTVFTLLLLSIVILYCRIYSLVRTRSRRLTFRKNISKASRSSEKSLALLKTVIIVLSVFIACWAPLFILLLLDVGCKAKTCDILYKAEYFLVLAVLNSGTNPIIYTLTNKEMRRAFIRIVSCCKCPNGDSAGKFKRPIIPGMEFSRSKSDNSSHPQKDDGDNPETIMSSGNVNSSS
# Chain of Cytochrome P450 2C9 (P11712 whole entry): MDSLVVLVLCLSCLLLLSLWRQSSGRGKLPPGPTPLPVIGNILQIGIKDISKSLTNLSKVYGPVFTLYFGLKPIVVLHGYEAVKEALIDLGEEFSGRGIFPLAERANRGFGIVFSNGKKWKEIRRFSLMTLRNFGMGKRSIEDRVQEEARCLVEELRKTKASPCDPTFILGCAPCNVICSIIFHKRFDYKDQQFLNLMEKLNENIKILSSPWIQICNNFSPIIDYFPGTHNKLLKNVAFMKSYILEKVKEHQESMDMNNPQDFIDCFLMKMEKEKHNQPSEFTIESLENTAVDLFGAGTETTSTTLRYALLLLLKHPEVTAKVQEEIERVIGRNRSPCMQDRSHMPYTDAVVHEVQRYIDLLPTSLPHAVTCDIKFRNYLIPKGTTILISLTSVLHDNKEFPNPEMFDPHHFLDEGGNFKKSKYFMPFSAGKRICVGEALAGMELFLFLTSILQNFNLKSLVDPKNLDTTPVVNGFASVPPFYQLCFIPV
# Chain of Sphingosine 1-phosphate receptor 3 (Q99500 whole entry): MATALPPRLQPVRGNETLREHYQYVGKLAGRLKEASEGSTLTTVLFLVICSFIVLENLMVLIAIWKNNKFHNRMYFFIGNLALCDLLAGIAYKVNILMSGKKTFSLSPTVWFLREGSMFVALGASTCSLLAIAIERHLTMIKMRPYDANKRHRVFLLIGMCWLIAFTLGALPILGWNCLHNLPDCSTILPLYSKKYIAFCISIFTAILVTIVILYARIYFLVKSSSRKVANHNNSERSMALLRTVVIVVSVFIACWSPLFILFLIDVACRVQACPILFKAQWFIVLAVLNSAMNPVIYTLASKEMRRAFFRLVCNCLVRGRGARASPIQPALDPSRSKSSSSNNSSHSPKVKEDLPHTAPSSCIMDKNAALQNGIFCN
# Chain of Voltage-gated inwardly rectifying potassium channel KCNH2 (Q12809 whole entry): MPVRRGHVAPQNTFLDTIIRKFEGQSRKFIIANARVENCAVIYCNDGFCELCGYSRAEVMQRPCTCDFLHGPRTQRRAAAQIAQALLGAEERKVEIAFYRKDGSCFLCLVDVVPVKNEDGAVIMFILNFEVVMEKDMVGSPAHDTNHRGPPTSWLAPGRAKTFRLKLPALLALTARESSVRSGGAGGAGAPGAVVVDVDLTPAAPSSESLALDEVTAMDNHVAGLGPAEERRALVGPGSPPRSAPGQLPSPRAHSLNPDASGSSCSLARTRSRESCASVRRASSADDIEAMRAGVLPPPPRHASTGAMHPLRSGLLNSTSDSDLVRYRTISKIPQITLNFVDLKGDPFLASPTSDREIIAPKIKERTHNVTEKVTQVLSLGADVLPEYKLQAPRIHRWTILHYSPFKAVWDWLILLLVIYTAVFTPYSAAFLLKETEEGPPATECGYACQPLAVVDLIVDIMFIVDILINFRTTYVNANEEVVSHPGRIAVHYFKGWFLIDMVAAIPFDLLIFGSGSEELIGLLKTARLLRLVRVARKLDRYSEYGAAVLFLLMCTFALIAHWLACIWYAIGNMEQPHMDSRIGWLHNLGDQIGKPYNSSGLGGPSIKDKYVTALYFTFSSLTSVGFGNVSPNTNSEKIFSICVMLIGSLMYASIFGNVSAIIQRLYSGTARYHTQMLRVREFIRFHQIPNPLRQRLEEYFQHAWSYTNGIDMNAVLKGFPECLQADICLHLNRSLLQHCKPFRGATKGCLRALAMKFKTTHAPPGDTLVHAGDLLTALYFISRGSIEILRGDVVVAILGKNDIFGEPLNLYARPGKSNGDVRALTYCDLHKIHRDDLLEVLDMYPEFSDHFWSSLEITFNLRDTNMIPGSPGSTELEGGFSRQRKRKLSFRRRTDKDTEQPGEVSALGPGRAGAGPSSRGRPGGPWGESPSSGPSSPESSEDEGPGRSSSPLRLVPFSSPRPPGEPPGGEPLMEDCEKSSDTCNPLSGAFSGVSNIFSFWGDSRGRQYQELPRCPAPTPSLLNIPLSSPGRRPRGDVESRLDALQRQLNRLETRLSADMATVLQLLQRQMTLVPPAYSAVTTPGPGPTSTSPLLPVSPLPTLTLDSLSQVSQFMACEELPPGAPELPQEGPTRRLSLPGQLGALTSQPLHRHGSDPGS
# Chain of hERG (KCNH2) (Q12809 whole entry): as above
# Chain of Sphingosine 1-phosphate receptor 1 (Rattus norvegicus, UniProt P48303) (P48303 whole entry): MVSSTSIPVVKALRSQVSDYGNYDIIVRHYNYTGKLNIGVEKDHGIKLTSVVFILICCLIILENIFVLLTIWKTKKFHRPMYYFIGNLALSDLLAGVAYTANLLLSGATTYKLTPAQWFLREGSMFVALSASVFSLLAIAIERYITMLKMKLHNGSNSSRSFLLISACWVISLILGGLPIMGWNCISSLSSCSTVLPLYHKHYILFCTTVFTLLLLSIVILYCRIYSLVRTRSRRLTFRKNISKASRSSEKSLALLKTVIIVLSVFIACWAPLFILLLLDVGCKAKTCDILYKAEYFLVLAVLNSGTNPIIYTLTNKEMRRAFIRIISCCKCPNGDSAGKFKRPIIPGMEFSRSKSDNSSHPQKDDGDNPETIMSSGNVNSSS
# Chain of Cytochrome P450 2C19 (P33261 whole entry): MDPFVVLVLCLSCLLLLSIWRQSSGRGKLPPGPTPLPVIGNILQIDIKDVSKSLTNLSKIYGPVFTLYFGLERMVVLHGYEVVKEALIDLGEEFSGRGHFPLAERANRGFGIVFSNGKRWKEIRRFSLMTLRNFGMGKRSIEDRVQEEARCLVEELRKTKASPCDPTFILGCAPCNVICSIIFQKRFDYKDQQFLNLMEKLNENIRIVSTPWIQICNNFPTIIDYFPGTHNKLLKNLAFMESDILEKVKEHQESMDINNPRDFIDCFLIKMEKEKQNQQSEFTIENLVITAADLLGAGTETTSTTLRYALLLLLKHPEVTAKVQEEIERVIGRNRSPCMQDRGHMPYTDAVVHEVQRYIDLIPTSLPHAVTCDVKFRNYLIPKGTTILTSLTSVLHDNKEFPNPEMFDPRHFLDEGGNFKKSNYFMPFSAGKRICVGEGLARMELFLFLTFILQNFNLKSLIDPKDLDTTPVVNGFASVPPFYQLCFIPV
pEC50 [3],pIC50 [6],pEC50 [7],pEC50 [10],pIC50 [11],pIC50 [15],pEC50 [16],half-life [18],fraction unbound [19],pEC50 [20],pIC50 [21],pEC50 [22],SMILES,Activity [1],Activity [4],Activity [5],Activity [12],Activity [13],Activity [23],inhibition at 3 µM [24],Activity [25],also measured
6.80,< 4.30,7.41,8.96,< 4.30,< 4.30,8.89,> 1 h,0.006,5.51,4.46,8.89,O=C(O)CCC(=O)N1CCc2cc(-c3noc(-c4cc(C(F)(F)F)cc(C(F)(F)F)c4)n3)ccc21,Non-toxic,Non-toxic,Non-toxic,Non-toxic,Non-toxic,Non-toxic,< 10%,Non-toxic,Cmax [2]: 1740 ng/mL; half-life [8]: 8.5 h; AUC(0-t) [9]: 16000 ng·h/mL; Activity [14]: Active; Vd [17]: 0.564 L/kg; Activity [26]: Non-toxic; Tmax [27]: 3 h; pEC50 [28]: < 4.00; half-life [29]: > 1 h; pEC50 [30]: 8.34; pIC50 [31]: < 4.00; pIC50 [32]: < 4.30; pEC50 [33]: 7.06; clearance [34]: 0.633 mL/min/kg; pEC50 [35]: 8.85; bioavailability [36]: 50.2%
5.88,< 4.30,7.51,9.10,< 4.30,< 4.30,9.15,> 1 h,0.003,< 4.00,< 4.30,9.00,N#Cc1cc(OC(F)(F)F)cc(-c2nc(-c3ccc4c(c3)CCN4C(=O)CCC(=O)O)no2)c1,Non-toxic,Non-toxic,Non-toxic,Non-toxic,Non-toxic,Non-toxic,13%,Non-toxic,half-life [37]: 2.9 h; Vd [38]: 0.275 L/kg; IC50 [39]: 0.431 µg/mL; fraction unbound [40]: 0.007; Cmax [41]: 3820 ng/mL; half-life [42]: 3 h; clearance [43]: 0.75 mL/min/kg; Activity [26]: Non-toxic; pEC50 [28]: < 4.00; half-life [29]: > 1 h; pEC50 [30]: 8.92; pIC50 [31]: < 4.00; pIC50 [32]: < 4.30; pEC50 [33]: 6.96; AUC(0-t) [44]: 20200 ng·h/mL; Tmax [45]: 2 h; Activity [46]: inactive; pEC50 [35]: 8.96; bioavailability [47]: 32.8%

# — ChEMBL document CHEMBL1914334, “Discovery and characterization of potent and selective 4-oxo-4-(5-(5-phenyl-1,2,4-oxadiazol-3-yl)indolin-1-yl)butanoic acids as S1P₁ agonists” (Bioorg Med Chem Lett, 2011)
